From ChEMBL document CHEMBL3853277, “Efficient Synthesis of Glaziovianin A Isoflavone Series from Dill and Parsley Extracts and Their in Vitro/in Vivo Antimitotic Activity” (J Nat Prod, 2016) come the findings set out here.

Molecules are shown by their SMILES.

Experiment [1] relates to Paracentrotus lividus. The experiment can be described thus: Antimitotic activity against sea urchin Paracentrotus lividus L embryo assessed as induction of embryo spinning. Format: functional. The essentials:
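Hatched free-swimming blastulae (8−9 h postfertilization) exposed to 2-fold decreasing concentrations in seawater, room temperature; DMSO stock diluted 10-fold in 96% EtOH. Observed to four-arm pluteus (34−36 h); spinning on well bottom without forward movement scored as microtubule destabilization; effective threshold concentration, duplicate measurements.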

Experiment [2] can be described thus: Growth inhibition of human HCT116 cells measured after 48 hrs by MTS assay. Type of experiment: functional, cell-based. As to conditions: HCT-116, 48 h. A digest of the protocol: (§1)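 Cancer lines grown in their own media with 10% FBS at 37 °C, 5% CO2; 1 × 10^4 cells/well treated 48 h at 0.01−100 μM (DMSO stocks, 0.1% DMSO control), quadruplicate wells. MTS reagent 1−4 h, absorbance 490 nm. IC50 by sigmoidal fitting; mean ± SD of three independent experiments.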

The nature of experiment [3]: Growth inhibition of human PC3 cells measured after 48 hrs by MTS assay. Type of experiment: functional, cell-based. As to conditions: PC-3, 48 h. A digest of the protocol: as §1
Experiment [4] can be described thus: Growth inhibition of human A375 cells measured after 48 hrs by MTS assay. Type of experiment: functional, cell-based. As to conditions: A-375, 48 h. A digest of the protocol:
as §1
In general terms: Tetrazolium assays rely on reduction of a dye to a coloured formazan, in cell work by metabolically active cells.

Experiment [5] in a line: Growth inhibition of human MDA-MB-231 cells measured after 48 hrs by MTS assay. Type of experiment: functional, cell-based. The following applies: MDA-MB-231, 48 h. A digest of the protocol: as §1
The nature of experiment [6]: Growth inhibition of human DU145 cells measured after 48 hrs by MTS assay. Format: functional, cell-based. The following applies: DU-145, 48 h. The essentials: as §1
The subject of experiment [7] is Paracentrotus lividus. The experiment can be described thus: Antimitotic activity in sea urchin Paracentrotus lividus L embryo assessed as induction of cleavage alteration. Format: functional. A digest of the protocol: (§2)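 Gametes collected by intracoelomic 0.5 M KCl injection; fertilized eggs (8−15 min postfertilization) exposed in seawater to 2-fold decreasing concentrations, up to 2000 embryos/mL, room temperature. Stocks 10 mM in DMSO diluted 10-fold in 96% EtOH. Cleavage alteration/arrest scored at 2.5−5.5 h; effective threshold concentration reported, duplicate measurements.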

A short description of experiment [8]: Growth inhibition of human SKOV3 cells measured after 48 hrs by MTS assay. Type of experiment: functional, cell-based. The following applies: SK-OV-3, 48 h. The essentials:
as §1

Experiment [9] in a line: Growth inhibition of human A549 cells by MTS assay. Format: functional, cell-based. The essentials:
as §1

For experiment [10], the system named is Paracentrotus lividus. The experiment can be described thus: Antimitotic activity against sea urchin Paracentrotus lividus L embryo assessed as induction of cleavage arrest. Type of experiment: functional. A digest of the protocol: as §2
Experiment [11] in a line: Growth inhibition of human PBMC cells measured after 48 hrs by MTS assay. Format: cell-based. A digest of the protocol:
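PBMCs from healthy volunteers by Ficoll-Paque density separation, washed in RPMI 1640, cultured in RPMI 1640 with 10% heat-inactivated FBS at 37 °C, 5% CO2. Seeded 1 × 10^4 cells/well, treated 48 h at 0.01−100 μM, 0.1% DMSO control, quadruplicate wells; MTS read at 490 nm; IC50 by sigmoidal fitting, three experiments.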

Experiment [12] has as its system Paracentrotus lividus. The experiment can be described thus: Antimitotic activity against sea urchin Paracentrotus lividus L embryo assessed as induction of tuberculate egg formation. Format: functional. The essentials: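 Fertilized eggs were exposed 8−15 min post-fertilization to 2-fold decreasing concentrations, as a monolayer of up to 2000 embryos/mL in filtered seawater at room temperature. The 10 mM DMSO stock was diluted 10-fold in 96% EtOH. Cleavage alteration or arrest was scored by light microscopy at 2.5−5.5 h post-fertilization, and the effective threshold concentration was recorded from duplicate measurements.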

Take `COc1cc2occ(-c3cc(OC)c(OC)c(OC)c3OC)c(=O)c2cc1OC`: the EC in [1], in experiment [7] and in experiment [10] was >4 µM throughout. Further, the IC50 in experiment [2], in [3], in experiment [4], in experiment [5], in [6] and in experiment [8] was > 10 µM in each case. Further, the IC50 in experiment [9] and in experiment [11] was > 10 µM throughout.

For the molecule `COc1ccc(-c2coc3cc(OC)c(OC)cc3c2=O)cc1`, the EC in [1] was >5 µM; in [12] it was 1 µM; in experiment [7], 0.2 µM. Moreover, the IC50 in experiment [2], in [3], in [4], in [5], in experiment [6] and in experiment [8] was > 10 µM throughout. Also, the IC50 in [9] and in [11] was > 10 µM each time.

Consider `COc1ccc(-c2coc3cc(OC)c(OC)cc3c2=O)cc1OC`, for which the EC is >4 µM in experiment [1], 4 µM in experiment [7] and >4 µM in experiment [10]. For the same molecule, the IC50 in experiment [2], in experiment [3], in experiment [4], in experiment [5], in experiment [6] and in experiment [8] was > 10 µM each time. For the same molecule, the half-inhibitory concentration (IC50) in [9] and in experiment [11] was > 10 µM in each case.

On to `COc1ccc(-c2coc3c(OC)c(OC)c(OC)cc3c2=O)cc1OC`, for which the EC in experiment [1] is >4 µM; in [7], 4 µM; in experiment [10] it was >4 µM.

For `COc1cc2occ(-c3cc(OC)c4c(c3)OCO4)c(=O)c2cc1OC`, the EC was >5 µM in experiment [1], 1 µM in experiment [12] and 0.1 µM in [7]. Besides, the IC50 in experiment [2] is > 10 µM; in [3] it was > 10 µM; in [4], 6.1 µM; in experiment [5], > 10 µM; in experiment [6], > 10 µM; in experiment [8], > 10 µM. The IC50 in [9] and in [11] was > 10 µM each time.

For the molecule `COc1ccc(-c2coc3c(OC)c4c(c(OC)c3c2=O)OCO4)cc1OC`, the EC in [1], in experiment [7] and in experiment [10] was >4 µM in each case. Further, the IC50 in experiment [2], in experiment [3], in experiment [4], in experiment [5], in experiment [6] and in experiment [8] was > 10 µM throughout. In addition, the IC50 in [9] and in [11] was > 10 µM throughout.

As for `COc1cc2occ(-c3cc(OC)c(OC)c(OC)c3)c(=O)c2cc1OC`, the EC in experiment [1] is >5 µM; in experiment [12] it was 1 µM; in [7], 0.2 µM. The IC50 in [2] is 2.8 µM; in experiment [3], 5.1 µM; in experiment [4], 3.2 µM; in experiment [5], > 10 µM; in experiment [6], 4.9 µM; in experiment [8] it was 4.3 µM. The IC50 in [9] and in experiment [11] was > 10 µM throughout.

In the case of `COc1cc2occ(-c3cc4c(c(OC)c3OC)OCO4)c(=O)c2cc1OC`, the EC in [1] is >5 µM; in experiment [12], 5 µM; in experiment [7] it was 0.5 µM. For the same molecule, the IC50 in experiment [2] is 3.4 µM; in [3], 7.3 µM; in experiment [4], 1.7 µM; in experiment [5] it was 7.1 µM; in experiment [6] it was 6.4 µM; in [8], > 10 µM. The IC50 in experiment [9] and in experiment [11] was > 10 µM each time.

As to `COc1cccc(-c2coc3cc(OC)c(OC)cc3c2=O)c1`, the EC in [1] is >5 µM; in experiment [7] it was 2 µM; in experiment [10] it was >4 µM. In addition, the half-maximal inhibitory concentration (IC50) in experiment [2], in experiment [3], in experiment [4], in experiment [5], in [6] and in experiment [8] was > 10 µM in each case. Besides, the IC50 in experiment [9] and in experiment [11] was > 10 µM throughout.

Turning to `COc1ccc(-c2coc3cc(OC)c(O)cc3c2=O)cc1`, the EC in experiment [1] was >5 µM; in [12], 4 µM; in experiment [7], 1 µM.

On to `COc1ccc(-c2coc3cc(OC)c(OC)c(OC)c3c2=O)cc1`, for which the EC in experiment [1], in [7] and in experiment [10] was >4 µM each time.

On to `COc1ccc(/C=C\c2cc(OC)c(OC)c(OC)c2)cc1OP(=O)([O-])[O-].[Na+].[Na+]` [FOSBRETABULIN DISODIUM], for which the EC is 0.05 µM in experiment [1], 0.005 µM in [7] and 0.01 µM in experiment [10]. Further, the IC50 worked out at 0.0016 µM in experiment [2]; 0.0062 µM in experiment [3]; 0.0016 µM in [4]; 0.0028 µM in experiment [5]; 0.0014 µM in experiment [6]; 0.0077 µM in [8]. The IC50 in experiment [9] turned out to be 0.0234 µM; in [11], 0.17 µM.

For `COc1cc2occ(-c3cc(OC)c4c(c3OC)OCO4)c(=O)c2cc1OC` [GLAZIOVIANIN A], the EC stood at 4 µM in [1], 0.05 µM in [7] and 0.5 µM in experiment [10]. The IC50 in experiment [2] worked out at 0.69 µM; in experiment [3], 0.83 µM; in experiment [4], 0.27 µM; in experiment [5], 2.2 µM; in [6] it was 0.87 µM; in [8], 0.43 µM. The IC50 in experiment [9] was 1.1 µM; in experiment [11] it was > 10 µM.

By IC50 is commonly meant the midpoint of a concentration-inhibition curve. A higher IC50 goes with weaker potency.
